# Calls of active or inactive are those of the source. No cut-off for these calls is given here.
# Assays:
# KS [1] = assay: Cytotoxicity against human KS cells after 24 hrs by coulter counter; assay type: functional, cell-based
# Method in brief: (§1)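 KS cells (from HIV-1 patients, spontaneously immortalized) seeded at 5 × 10^3 cells/well and left to attach 24 h. Washed in HBSS-10 mM Hepes, serum-starved 12 h, then exposed at 37 °C for 24 h in fresh serum-free medium to a range of concentrations (DMSO vehicle). Washed, then cell number by XTT (OD 490 nm) and Coulter counter. At least three independent experiments in duplicate, mean ± SEM.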
# KS [2] = assay: Cytotoxicity against human KS cells after 24 hrs by XTT assay; assay type: functional, cell-based; method in brief: as §1
# KS [3] = assay: Cytotoxicity against human KS cells at >1 uM after 24 hrs; assay type: functional, cell-based
# [4] = Induction of apoptosis in human KS cells assessed as DNA fragmentation at 10 uM […] by FACS relative to control; assay type: functional
# Method in brief: (§2)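 KS cells serum-starved 12 h and washed with HBSS-10 mM HEPES. Preincubated 1 h at 37 °C with compound (1 or 10 µM) in DMSO (final <0.1%), washed, then cultured 24 h in 1% FBS medium. Hypodiploid (sub-G1) fraction counted by FACS against control.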
# KS [5] = assay: Induction of apoptosis in human KS cells assessed as caspase 3 activity at 10 uM by DEVD-AFC fluorimetric assay; assay type: functional, cell-based
# Method in brief: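 KS cells handled as in the treatment protocol (12 h starvation, 1 h 37 °C exposure at 10 µM in DMSO, 24 h further culture in 1% FBS). Lysates incubated with the caspase-3 substrate DEVD-AFC. Fluorescence read as fold over untreated. Three independent experiments in duplicate (n = 6), mean ± SEM.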
# [6] = Induction of apoptosis in human KS cells assessed as DNA fragmentation at 1 uM […] by FACS relative to control; assay type: functional; method in brief: as §2
# KS [7] = assay: Effect on human KS cell survival assessed as cell detachment at >1 uM by micrograph analysis; assay type: functional, cell-based
Structure (SMILES),Activity (KS [1]),Activity (KS [2]),Activity (KS [3]),Activity [4] [%],Activity (KS [5]),Activity [6] [%],Activity (KS [7])
C[C@]12[C@H](O)C[C@H]3[C@@H](CC[C@H]4C[C@H]5O[C@@H]6O[C@H](CO)C[C@@H](O)[C@]6(O)O[C@@H]5C[C@@]43CO)[C@@]1(O)CC[C@@H]2C1=CC(=O)OC1 [GHALAKINOSIDE],Dose-dependent effect,Dose-dependent effect,Active,45,Active,–,–
C[C@@H]1C[C@@H](O)[C@]2(O)O[C@@H]3C[C@@]4(CO)[C@@H](CC[C@@H]5[C@@H]4C[C@@H](O)[C@]4(C)[C@@H](C6=CC(=O)OC6)CC[C@]54O)C[C@H]3O[C@@H]2O1,Dose-dependent effect,Dose-dependent effect,Active,45,Active,–,–
C[C@@H]1C[C@@H](O[C@@H]2O[C@H](CO)[C@@H](O)[C@H](O)[C@H]2O)[C@]2(O)O[C@@H]3C[C@@]4(C=O)[C@@H](CC[C@@H]5[C@@H]4CC[C@]4(C)[C@@H](C6=CC(=O)OC6)CC[C@]54O)C[C@H]3O[C@@H]2O1,Dose-dependent effect,Dose-dependent effect,Active,45,Active,35,Active
C[C@]12CC[C@H]3[C@@H](CC[C@H]4C[C@H]5O[C@@H]6O[C@H](CO)C[C@@H](O)[C@]6(O)O[C@@H]5C[C@@]43CO)[C@@]1(O)CC[C@@H]2C1=CC(=O)OC1,Dose-dependent effect,Dose-dependent effect,Active,45,Active,–,–
C[C@@H]1C[C@@H](O)[C@]2(O)O[C@@H]3C[C@@]4(C=O)[C@@H](CC[C@@H]5[C@@H]4CC[C@]4(C)[C@@H](C6=CC(=O)OC6)CC[C@]54O)C[C@H]3O[C@@H]2O1 [CALACTIN],Dose-dependent effect,Dose-dependent effect,Active,45,Active,–,–

# Reference: ChEMBL document CHEMBL1158058, “Cardenolide glycosides from Pergularia tomentosa and their proapoptotic activity in Kaposi's sarcoma cells” (2006)
